Compounds with a hit are over-represented: about 2.6% of the library has one in this group of screens.
E-sel inducer – E-selectin induction in HUVECs, primary screen, imaging, HUVEC, immunofluorescence imaging, single point. P16581. normalized: neutral wells 0, TNF-alpha wells 100. activation, % at 7.58 µM. 260,000 tested, 0.37% active. AID 686992, 2013;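 active = mean E-selectin-positive cell signal at least 10% of the positive control, reached in at least 60% of replicates, without over 20% cell loss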
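System: HUVEC, human umbilical vein endothelial cells; quantity: 3,000 cells/well; buffer or medium: EGM-2 medium, gelatin-coated wells; dosing: single-point compound dose; detection: immunofluorescence imaging; evaluation: % PE-positive cells; benchmarks: TNF-alpha, DMSO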
RAD52 anneal inh – RAD52 DNA annealing inhibitors, primary screen, biochemical, FRET, single point, set 2 | AID 651710, 2012 | inhibition, % at 18.7 µM | DNA repair protein RAD52 homolog (Homo sapiens), P43351 | 360,000 tested, 0.46% active | recombinant RAD52 DNA annealing, FRET fluorescence;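 active = every replicate showing at least 50% inhibition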
rRNA inh HTS – reduced GFP signal of wild-type E. coli, primary screen, bacterial rRNA inhibitor project, GFP/RFP fluorescence, OD600, single point. AID 720706, 2013. 350,000 tested, 1.6% active. E. coli WT GFP vs humanized-ribosome RFP mutants, 24 h; stronger effect = lower value; DMSO median 0, no signal -100. GFP signal change (wild-type ribosome), % (concentration not given with the values);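 active = significant combined selectivity score with lowered wild-type GFP, culture density cut under 30%, mutant RFP and density less affected; inactive = any of these conditions unmet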
INS-1E GSIS act – GLuc luminescence reporter in INS-1E cells, primary screen for activators of glucose-dependent secretion of insulin; INS-1E GLuc reporter insulin secretion, 2-3 h; activation, % at 16.6 µM; 370,000 tested, 0.61% active; AID 743287, 2014;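 active = lowest replicate activation of at least 40%, so every replicate reaches that level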;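 note: 0% = median of neutral control wells and 100% = median of IBMX positive control wells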
AF4-AF9 inh – inhibitors of AF4 peptide binding to AF9, primary screen, biochemical, AlphaScreen, biotin-AF4 peptide, FLAG-AF9, single point. inhibition, % at 10 µM. Protein AF-9 (Homo sapiens), P42568. AID 651704, 2012. 350,000 tested, 0.47% active;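 active = every replicate reaching a set inhibition limit, whatever the replicate mean, cut at about 25% in these data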;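 note: 0% = plate neutral control median and 100% = total signal loss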
Target sequence (P42568 whole entry, looked up): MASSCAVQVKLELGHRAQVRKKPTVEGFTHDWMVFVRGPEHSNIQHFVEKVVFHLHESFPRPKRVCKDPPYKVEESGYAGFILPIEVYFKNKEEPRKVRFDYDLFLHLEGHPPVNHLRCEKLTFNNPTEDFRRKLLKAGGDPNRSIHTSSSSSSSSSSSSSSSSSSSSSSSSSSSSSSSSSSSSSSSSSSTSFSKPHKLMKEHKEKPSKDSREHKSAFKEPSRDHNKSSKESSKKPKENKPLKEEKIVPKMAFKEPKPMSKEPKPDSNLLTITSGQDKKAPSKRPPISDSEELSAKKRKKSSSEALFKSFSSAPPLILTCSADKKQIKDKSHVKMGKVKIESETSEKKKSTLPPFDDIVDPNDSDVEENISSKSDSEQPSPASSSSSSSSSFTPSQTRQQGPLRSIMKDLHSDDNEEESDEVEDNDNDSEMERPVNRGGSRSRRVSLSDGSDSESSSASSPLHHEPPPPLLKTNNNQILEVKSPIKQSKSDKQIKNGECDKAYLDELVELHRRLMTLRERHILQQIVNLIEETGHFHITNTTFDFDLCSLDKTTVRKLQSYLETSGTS
RAD54 inh – inhibitors of human RAD54 branch migration, primary screen, biochemical, fluorescence, single point; 360,000 tested, 0.14% active; RAD54 Holliday junction branch migration, FAM/BHQ fluorescence; AID 602329, 2012; inhibition, % at 10.4 µM;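 active = mean normalized replicate activity at least 40 and at least half of replicates scoring 40 or more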;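 note: 0% = median of neutral control wells and 100% = median of positive control wells; inhibitors cause a drop in the FAM fluorescence signal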
Numbers without * were called inactive; u = inconclusive; x = not tested or not shown.

SMILES	E-sel inducer	RAD52 anneal inh	rRNA inh HTS	INS-1E GSIS act	AF4-AF9 inh	RAD54 inh
OCC1CCCN(C(=S)Nc2ccc(OC(F)F)cc2)C1 (stereo unspecified)	x	-1	-7	x	-15	1
Cc1cc(C(=O)Nc2cccc3c2O[C@H](CN(C)S(=O)(=O)c2ccc(Cl)cc2)[C@H](C)CN([C@H](C)CO)C3=O)n(C)n1	0	5	-22*	-8	0	-2
CN(Cc1ccccc1)C1=CC(=[N+]2CCCCC2)CC(C)(C)C1	x	-10	-51*	-46	1	1
O=[N+]([O-])/C=C\c1ccc(N2CCOCC2)cc1	x	-20	-19*	-34	x	x
O=C(COC(=O)CC12CC3CC(CC(C3)C1)C2)Nc1cccnc1Cl	2	-9	-24*	-41	-4	x
Cc1ccsc1/C=N/NC(=O)c1cccc(S(=O)(=O)Nc2ccccc2Cl)c1	x	4	x	-5	4	x
CS(=O)(=O)NNC(=O)c1csc(Cc2c(Cl)sc3ccc(Cl)cc23)n1	63*	-18	9	14	-4	x
COc1ccc(S(=O)(=O)N(C)C[C@H]2Oc3c(NS(=O)(=O)c4ccc(F)cc4)cccc3C(=O)N([C@@H](C)CO)C[C@H]2C)cc1	17	x	-4	-14	x	3
O=C(O)CSc1nnc(Cc2ccccc2)n1Cc1ccccc1	x	x	x	57*	x	-1
CO[C@@H]1CN(C)C(=O)c2ccc(NC(=O)Nc3cc(Cl)cc(Cl)c3)cc2OC[C@H](C)NC[C@@H]1C	0	58*	-2	-7	12	8
O=C(Cc1cccnc1)N[C@@H]1CC[C@H](CCNS(=O)(=O)c2ccccc2Cl)O[C@@H]1CO	-1	-2	-1	3	0	1
Cc1ccc(NS(=O)(=O)c2cccc(C(=O)NC3CC3)c2)c(C)c1	x	-2	14	-2	-38	1
COc1ccc2c3c(n(C)c2c1)[C@@H](CO)NCC31CCN(Cc2ccc(-c3ccccn3)cc2)CC1	0	83*	-5	4	u	x
COc1ccc2c3c(n(C)c2c1)[C@H](CO)NCC31CCN(C(=O)CC2CC2)CC1	0	x	1	10	4	x
Cc1ccc2c(c1)C(=O)C(=O)N2CCOc1ccccc1	0	-11	-23*	x	-21	-3
COc1ccccc1NC(=O)Nc1nn(C)c2cccc(N(C)C)c12	x	-3	-30*	20	2	x
COc1ccccc1/C=C1\SC(=S)N(C(C(=O)O)c2ccccc2)C1=O (stereo unspecified)	x	-11	-37*	-2	-12	x
O=C(NCc1ccccn1)[C@H]1[C@H](CO)[C@H]2Cn3c(cccc3=O)[C@@H]1N2CC1CCCCC1	0	51*	1	-3	0	10
CSc1nnc2c3cc(C)ccc3n(Cc3ccccc3)c2n1	x	x	x	140*	x	x
O=C(CN1CCN(Cc2ccc(Cl)cc2)CC1)N/N=C/C=C/c1ccccc1[N+](=O)[O-]	0	-4	-42*	x	10	x
COc1ccccc1NS(=O)(=O)c1ccc(C)c(C(=O)Nc2ccc(S(=O)(=O)Nc3onc(C)c3C)cc2)c1	x	-8	4	29	-3	0
C[C@@H]1CCCCO[C@H](CN(C)Cc2ccncc2)[C@@H](C)CN([C@H](C)CO)C(=O)c2cc(NC(=O)NC3CCCCC3)ccc2O1	2	-7	1	17	-2	-4
CCC(=O)OCCNc1cc(Sc2nc3ccccc3[nH]2)c2nonc2c1[N+](=O)[O-]	x	x	x	88*	x	x
Cc1cccc(-c2ccc([C@H]3[C@@H](CO)N4C(=O)CN(C(=O)c5cccnc5)C[C@@H]34)cc2)c1	1	-7	3	4	-1	x
O=C(Cn1c(=O)oc2cc(S(=O)(=O)N3CCCC3)ccc21)N1CCCC1	0	-8	9	-3	28*	-1
SMILES	E-sel inducer	RAD52 anneal inh	rRNA inh HTS	INS-1E GSIS act	AF4-AF9 inh	RAD54 inh
CCN(CC)CCN(C(=O)c1ccc(S(=O)(=O)N(C)C2CCCCC2)cc1)c1nc2c(C)cccc2s1	0	-18	-8	-36	2	-2
COc1nc(NCCc2ccc(OC)c(OC)c2)nc(OC)n1	x	x	x	x	x	3
COc1ccc(S(=O)(=O)Nc2ccc3c(c2)C(=O)N([C@H](C)CO)C[C@@H](C)[C@@H](CN(C)C(=O)Nc2cccc4ccccc24)O3)cc1	75*	-2	-7	-5	-16	3
O=c1[nH]c2ccccc2nc1-c1nnnn1C1CCCC1	x	-22	-3	49*	-1	x
CC[N+]1(C)CCC(O)(c2ccc(OC)cc2)C(C(=O)c2ccc(OC)cc2)C1 (stereo unspecified)	-1	-5	11	214*	-1	x
Cc1c(C(=O)NCc2ccco2)oc2ccccc12	48*	-7	-5	4	-1	20
CN(CC(=O)Nc1ccccc1Cl)C(=O)COC(=O)c1nc(Cl)c(Cl)c(Cl)c1Cl	x	-35	-18*	0	0	0
Cc1nc(-c2ccccn2)sc1C(=O)Nc1ccc(F)cc1	x	x	x	x	x	2
CCN1[C@@H]2c3ccc(-c4cccc(C(=O)N(C)C)c4)c(=O)n3C[C@@H]2[C@@H](CO)[C@@H]1C(=O)N(C)C	0	0	0	11	1	7
Cc1ccc(S(=O)(=O)Nc2cc(S(=O)(=O)N3CCCCC3)ccc2N2CCOCC2)cc1	32*	-13	10	1	-2	x
COc1cc2c(cc1OC)-c1cc(NC3CCCCC3)nc(=O)n1CC2	x	x	x	72*	x	2
COc1ccc(-c2csc(NC(=S)NC(=O)/C=C/c3ccco3)n2)cc1OC	x	-6	-14	-5	5	x
C[C@@H]1CCCCO[C@@H](CN(C)C(=O)NC2CCCCC2)[C@@H](C)CN([C@@H](C)CO)C(=O)c2cc(NC(=O)Nc3ccc4c(c3)OCO4)ccc2O1	x	-1	1	8	4	-3
COCCNC(=O)c1ccc(N(C)S(=O)(=O)c2ccc(OC)c(OC)c2)cc1	x	x	x	44*	x	2
C[C@H](CO)N1C[C@H](C)[C@H](CN(C)S(=O)(=O)c2cccs2)Oc2ccc(N(C)C)cc2CC1=O	0	14	-1	-5	-1	-10
CN(C)CCOc1ccc(-c2c(-c3ccsc3)sc3ccccc23)cc1	1	13	-11	66*	14	11
CNc1nc(N)c([N+](=O)[O-])c(NCc2ccccc2)n1	-1	-20	2	8	3	3
CN(C)C(=O)c1cccc(-c2cnc3c(NC=O)cc(-c4cc(F)c(F)c(F)c4)cn23)c1	0	-31	12	-14	-2	6
